Key:
K562 = assay: Growth inhibition of human K562 cells expressing p210Bcr/Abl after 96 hrs by trypan blue exclusion assay; type: functional, cell-based; conditions: K562, 96 h
Procedure, shortened: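 K562 cells were kept in RPMI with 10% FBS and penicillin–streptomycin at 37 °C under 5% CO2. Cells were seeded at 1 × 10^5 cells/mL with a range of compound concentrations, using DMSO as the negative control. After 96 h, viability was counted by Trypan blue exclusion and expressed as percent of DMSO control to derive GI50.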

DU-145 = assay: Growth inhibition of human DU145 cells after 96 hrs by trypan blue exclusion assay; type: functional; conditions: DU-145, 96 h

In the case of `O=C(/C(=C\c1c(O)cc(O)cc1O)SCc1ccc(Cl)cc1Cl)c1ccc(Cl)cc1`, the GI50 (K562) is reported as greater than 100 µM and the GI50 (DU-145) is reported as 25 µM.

In the case of `O=C(O)c1ccc(/C=C(/SCc2ccc(Cl)cc2)C(=O)c2ccc(C(=O)O)cc2)cc1`, the GI50 (K562) is reported as greater than 100 µM and the GI50 (DU-145) is reported as greater than 100 µM.

Work on `O=C(/C(=C\c1ccc(F)cc1F)S(=O)(=O)c1ccc(Br)cc1)c1ccc(Br)cc1` yielded a GI50 (K562) of 1 µM and a GI50 (DU-145) of 7.5 µM.

In the case of `O=C(/C(=C\c1ccc(O)c([N+](=O)[O-])c1)Sc1ccc(Br)cc1)c1ccc(Br)cc1`, the GI50 (K562) is reported as 1 µM and the GI50 (DU-145) is reported as 1 µM.

`Cc1ccc(S/C(=C/c2ccc(-c3ccccc3)cc2)C(=O)c2ccc(Br)cc2)cc1` showed a GI50 (K562) of 25 µM and a GI50 (DU-145) of 50 µM.

`COc1ccc(S(=O)(=O)/C(=C/c2ccc(Cl)cc2Cl)C(=O)c2ccc(Br)cc2)cc1` gave a GI50 (K562) of 20 µM and a GI50 (DU-145) of 20 µM.

Work on `O=C(/C(=C\c1ccc(OC(F)(F)F)cc1)S(=O)(=O)c1ccc(Br)cc1)c1ccc(Br)cc1` yielded a GI50 (K562) of 25 µM and a GI50 (DU-145) of 25 µM.

Molecule `O=C(/C(=C\c1ccc(O)c([N+](=O)[O-])c1)S(=O)(=O)c1ccc(I)cc1)c1ccc(Br)cc1` has a GI50 (K562) of 25 µM and a GI50 (DU-145) of 25 µM.

In the case of `Cc1ccc(S/C(=C/c2sccc2C)C(=O)c2ccc(Cl)cc2)cc1`, the GI50 (K562) is reported as 50 µM and the GI50 (DU-145) is reported as 50 µM.

`O=C(/C(=C\c1ccccc1OCc1ccccc1)S(=O)(=O)c1ccc(Br)cc1)c1ccc(Cl)cc1` gave a GI50 (K562) of 1 µM and a GI50 (DU-145) of 1 µM.

With `COc1cc(C(=O)/C(=C\c2ccc([N+](=O)[O-])c(O)c2)SCc2ccc(Br)cc2)cc(OC)c1OC` the GI50 (K562) was 1 µM and the GI50 (DU-145) was 1 µM.

Work on `O=C(/C(=C\c1ccc([N+](=O)[O-])c(O)c1)SCc1ccc(Br)cc1)c1ccc(Br)cc1` yielded a GI50 (K562) of 1 µM and a GI50 (DU-145) of 10 µM.

With `O=C(/C(=C\c1ccc(O)c([N+](=O)[O-])c1)SCc1ccc(Br)cc1)c1ccc(Br)cc1` the GI50 (K562) was 10 µM and the GI50 (DU-145) was 10 µM.

`CN(C)c1ccc(/C=C(\C(=O)c2ccc(Br)cc2)S(=O)(=O)Cc2ccc(F)cc2)cc1` gave a GI50 (K562) of 50 µM and a GI50 (DU-145) of 50 µM.

`Cc1ccc(CS/C(=C/c2cccc(Cl)c2Cl)C(=O)c2ccc(Cl)cc2)cc1` gave a GI50 (K562) of 25 µM and a GI50 (DU-145) of 25 µM.

For `Cc1ccc(S/C(=C/c2c[nH]c3ccccc23)C(=O)c2ccc(Br)cc2)cc1`, the GI50 (K562) was 10 µM and the GI50 (DU-145) was 10 µM.

`Cc1ccc(S/C(=C/c2ccc(-c3ccccc3)cc2)C(=O)c2ccc(Cl)cc2)cc1` showed a GI50 (K562) of 25 µM and a GI50 (DU-145) of 50 µM.

`COc1ccc(/C=C(/Sc2ccc(F)cc2)C(=O)c2ccc(OC)cc2)cc1` showed a GI50 (K562) of 1 µM and a GI50 (DU-145) of 25 µM.

`O=C(/C(=C\c1ccc(Br)cc1)Sc1ccc(Br)cc1)c1ccc(Br)cc1` was tested, and the GI50 (K562) was 2.5 µM and the GI50 (DU-145) was 1 µM.

Work on `O=C(/C(=C\c1ccc(O)cc1O)SCc1ccc(Cl)cc1)c1ccc(Cl)cc1` yielded a GI50 (K562) of 50 µM and a GI50 (DU-145) of 50 µM.

`Cc1ccc(CS/C(=C/c2ccc(O)cc2)C(=O)c2ccc(Cl)cc2)cc1` gave a GI50 (K562) of 1 µM and a GI50 (DU-145) of 10 µM.

`O=C(/C(=C\c1c(O)cc(O)cc1O)S(=O)(=O)c1ccc(Br)cc1)c1ccc(Cl)cc1` showed a GI50 (K562) greater than 100 µM and a GI50 (DU-145) greater than 100 µM.

In the case of `Cc1ccc(CS(=O)(=O)/C(=C/c2cccc(Cl)c2Cl)C(=O)c2ccc(Cl)cc2)cc1`, the GI50 (K562) is reported as 1 µM and the GI50 (DU-145) is reported as 1 µM.

`O=C(/C(=C\c1cc(Cl)cc(Cl)c1Cl)S(=O)(=O)Cc1ccc(Cl)cc1)c1ccc(Br)cc1` gave a GI50 (K562) of 1 µM and a GI50 (DU-145) of 1 µM.

Molecule `O=C(/C(=C\c1ccc(I)cc1)S(=O)(=O)c1ccc(Br)cc1)c1ccc(Br)cc1` has a GI50 (K562) of 9 µM and a GI50 (DU-145) of 1 µM.

`CN(C)c1ccc(/C=C(/SCc2ccc(Cl)c(Cl)c2)C(=O)c2ccc(Cl)cc2)cc1` was tested, and the GI50 (K562) was 50 µM and the GI50 (DU-145) was 50 µM.

Work on `O=C(/C(=C\c1ccc([N+](=O)[O-])c(O)c1)SCc1ccc(Br)cc1)c1ccc([N+](=O)[O-])c(Cl)c1` yielded a GI50 (K562) of 1 µM and a GI50 (DU-145) of 1 µM.

`Cc1ccc(/C=C(\C(=O)c2ccc(Cl)cc2)S(=O)(=O)Cc2ccc(F)cc2)s1` was tested, and the GI50 (K562) was 50 µM and the GI50 (DU-145) was 50 µM.

For `O=C(/C(=C\c1ccccc1OCc1ccccc1)SCc1ccc(F)cc1)c1ccc(Cl)cc1`, the GI50 (K562) was 1 µM and the GI50 (DU-145) was 1 µM.

Work on `O=C(/C(=C\c1cc(Cl)c(O)c(Cl)c1)SCc1ccc(Br)cc1)c1ccc(Br)cc1` yielded a GI50 (K562) of 10 µM and a GI50 (DU-145) of 10 µM.

From ChEMBL document CHEMBL1240409, “Design, synthesis and evaluation of (E)-alpha-benzylthio chalcones as novel inhibitors of BCR-ABL kinase” (Bioorg Med Chem, 2010)
